Data: the RNAGym collection of RNA variant scans (doi:10.1126/science.aae0568)
Fewer inactive variants are shown than the library holds.

B1: tRNA (parent)
chain: GUUCCGUUGGCGUAAUGGUAACGCGUCUCCCUCCUAAGGAGAAGACUGCGGGUUCGAGUCCCGUACGGAACG

Variants of: B1
Experiment: yeast fitness relative to wild type (ratio to wild type); higher = fitter; tRNA-Arg(CCU), competitive growth, 37 C, YPD
Outline: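 The tRNA-Arg(CCU) gene variants were made by chemical synthesis with a 3% per-site mutation rate at 69 sites and inserted at the native genomic locus of Saccharomyces cerevisiae. After pooling, the strains were competed in YPD at 37°C for 24 hours in six parallel replicates. Gene amplicons from the start population and each end population were read by 100-nucleotide paired-end sequencing, and Darwinian fitness relative to wild type was taken from genotype frequency changes. Genotypes needed ≥ 100 starting reads, and estimates < 0.5 were set to 0.5.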
Work on G6A C22U C33U A36U A43C C60U C61G A70G yielded a yeast fitness of at most 0.5. G6A U8C A42C A45U C61G showed a yeast fitness of at most 0.5. Work on G6A C22U C29G A42G yielded a yeast fitness of at most 0.5. Variant G6A C30U U35A A37G G38C U47A has a yeast fitness of at most 0.5. Variant G6A C22A U35A C49G G63C has a yeast fitness of at most 0.5. Variant G6A C29U U47A G51A A57G has a yeast fitness of at most 0.5. In the case of G6A G12C U16C A21U, the yeast fitness is reported as 0.532. In the case of G6A G17A U19A C31G U53C U54A, the yeast fitness is reported as at most 0.5. Variant G6A C22U C49A has a yeast fitness of at most 0.5. Work on G6A C27U A42U C62U yielded a yeast fitness of at most 0.5. Variant G6A G52C C66U has a yeast fitness of 0.584. In the case of G6A G44A C60G U64C, the yeast fitness is reported as at most 0.5. With G6A C31A G68A the yeast fitness was at most 0.5. With G6A G50A G56U G58A the yeast fitness was at most 0.5. Variant G6A C27A A65G A70C has a yeast fitness of at most 0.5. Work on G6A G17C U35A G39A C55G C60U G67C yielded a yeast fitness of at most 0.5. G6A C11G C34G A42G C62U gave a yeast fitness of 0.609. With G6A G58A the yeast fitness was 0.902. Work on G6A G58C yielded a yeast fitness of 1.08. With G6A C34U U64A the yeast fitness was at most 0.5. In the case of G6A C22U C33A C55U C61A, the yeast fitness is reported as at most 0.5. G6A C22U U35C C55A C66U gave a yeast fitness of at most 0.5. Work on G6A G44A C46A yielded a yeast fitness of at most 0.5. With G6A C49U A65U the yeast fitness was 0.667. Work on G6A C49U A65C yielded a yeast fitness of 0.701. Work on G6A G18C C22G C33G yielded a yeast fitness of at most 0.5. With G6A G18C A37C C62A the yeast fitness was 0.604. G6A C24A G38A G39C G52A showed a yeast fitness of 0.625. Work on G6A G44A C61G yielded a yeast fitness of at most 0.5. Variant G6A C11U A70C has a yeast fitness of 0.578. With G6A C31U A43U C55A the yeast fitness was at most 0.5. Variant G6A G10C A15U C61A has a yeast fitness of at most 0.5. G6A G12A U13C U16A U19G G23A G58A G68A showed a yeast fitness of at most 0.5. With G6A C62U G67C the yeast fitness was at most 0.5. In the case of G6A G39C G44C C46U, the yeast fitness is reported as at most 0.5. G6A G9A C11G C24G U32A G52C gave a yeast fitness of at most 0.5. G6A C34A A37C A40U showed a yeast fitness of at most 0.5. In the case of G6A G12C U16C A21U C66U, the yeast fitness is reported as 0.571. With G6A C27A C30U G41C A43U C49A G63U the yeast fitness was 0.54. G6A G17A C31A C33G G38A gave a yeast fitness of at most 0.5. G6A G10C C34U C46U gave a yeast fitness of at most 0.5. With G6A C27G A65C the yeast fitness was 0.562. With G6A U7A A20G C46G the yeast fitness was 0.538. With G6A G23A the yeast fitness was 0.877. In the case of G6A G23C, the yeast fitness is reported as 0.643. Work on G6A C60G G67A yielded a yeast fitness of 0.53. Work on G6A C22U C29G yielded a yeast fitness of at most 0.5. With G6A C22A C31U G68C the yeast fitness was 0.709. For G6A C34G A37G U64C, the yeast fitness was at most 0.5. In the case of G6A C11U C22G U47A C60U, the yeast fitness is reported as at most 0.5. With G6A C34A A40U G52A A65U A70C the yeast fitness was at most 0.5. G6A C24U A57C G68U A69C showed a yeast fitness of at most 0.5. G6A G50A gave a yeast fitness of 0.841. For G6A G50U, the yeast fitness was 0.826. With G6A G50C the yeast fitness was 0.629. Work on G6A C60U yielded a yeast fitness of 0.675. For G6A C60G, the yeast fitness was 0.601. G6A G12A C33G U54A U59A G67A showed a yeast fitness of at most 0.5. With G6A G10C C29U the yeast fitness was at most 0.5. G6A C61G G67C showed a yeast fitness of 0.546. For G6A G63A, the yeast fitness was 0.883. Variant G6A G10A C60G has a yeast fitness of at most 0.5. In the case of G6A C27G A36C A42C A69C, the yeast fitness is reported as at most 0.5. For G6A C30A C31U A45C C55G, the yeast fitness was at most 0.5. Variant G6A G52A has a yeast fitness of 0.677. For G6A C60G A70C, the yeast fitness was 0.531. For G6A C24U A42U U53G G68C, the yeast fitness was at most 0.5. Variant G6A C11A C66A has a yeast fitness of at most 0.5. Variant G6A G41A has a yeast fitness of 0.822. G6A C55A G67A showed a yeast fitness of 0.534. For G6A G44A A45G G51C C66U A69C, the yeast fitness was at most 0.5. G6A C27G A42C showed a yeast fitness of at most 0.5. With G6A C27U C30U the yeast fitness was 0.596. Variant G6A U8C A14C C61U has a yeast fitness of at most 0.5. G6A G25C A65U showed a yeast fitness of 0.663. G6A C29G C30A U64G A69C gave a yeast fitness of at most 0.5. For G6A U8C A70U, the yeast fitness was 0.57. For G6A C31U C34U G52A, the yeast fitness was at most 0.5. For G6A C34A G58C A65C A69C, the yeast fitness was at most 0.5. For G6A C11G U35A A37U A70C, the yeast fitness was at most 0.5. With G6A G23A U47A G58C the yeast fitness was at most 0.5. With G6A C29U A43C C46U the yeast fitness was 0.623. G6A G9C C11G C34U showed a yeast fitness of at most 0.5. Work on G6A C24U G63A yielded a yeast fitness of 0.674. G6A C24G C31G gave a yeast fitness of 0.527. G6A U7A U26C C34G G63A gave a yeast fitness of at most 0.5. In the case of G6A C29U A43C C46U C49U G56C, the yeast fitness is reported as at most 0.5. G6A C31G C49A G68C showed a yeast fitness of 0.536. For G6A C22U A40C, the yeast fitness was at most 0.5. Work on G6A C49U C55U yielded a yeast fitness of 0.561. Variant G6A G18C A37C has a yeast fitness of at most 0.5. G6A C30G A57C G58C gave a yeast fitness of at most 0.5. Variant G6A C31G A43C C49A U54C C60G has a yeast fitness of at most 0.5. For G6A C11U C34G G58A, the yeast fitness was 0.724. With G6A G39A A65C the yeast fitness was 0.605. Work on G6A G12C U16A A21C G56A yielded a yeast fitness of 0.536. In the case of G6A C33U A43G, the yeast fitness is reported as at most 0.5. With G6A C29A C62A the yeast fitness was at most 0.5. G6A C30U G63A G67A showed a yeast fitness of at most 0.5. For G6A C62U A65C, the yeast fitness was 0.763. With G6A C11U U13C A43G G67U the yeast fitness was at most 0.5. With G6A C11U U13C A43G G52A G67A the yeast fitness was at most 0.5. With G6A G23A A42G C46U C55G the yeast fitness was 0.522. Variant G6A C24G G50A has a yeast fitness of at most 0.5. With G6A G10C A20C U28C A36U the yeast fitness was 0.695. For G6A G44C, the yeast fitness was 0.799. With G6A C33G C34G G41A G58C A70C the yeast fitness was 0.519. In the case of G6A C22U C27G A36G A43G, the yeast fitness is reported as at most 0.5. Variant G6A G9C U19C C24U U54C has a yeast fitness of at most 0.5. G6A G9A A21U C31G gave a yeast fitness of at most 0.5. G6A C24U C61G C66U A69U gave a yeast fitness of 0.568. In the case of G6A C27A A36G, the yeast fitness is reported as at most 0.5. G6A C27U C29A G58C showed a yeast fitness of at most 0.5. Variant G6A G10A C22G G25C has a yeast fitness of at most 0.5. With G6A U7A G38C the yeast fitness was 0.603. Variant G6A G12A G41A A65U has a yeast fitness of 0.547. In the case of G6A C61G A70C, the yeast fitness is reported as 0.522. G6A C11G U35A A37U U53A A65G showed a yeast fitness of at most 0.5. For G6A C24U C55G A70U, the yeast fitness was 0.624. G6A C33U C49A G58C A69U gave a yeast fitness of at most 0.5. Variant G6A C11U G68C has a yeast fitness of 0.54. Work on G6A C55G yielded a yeast fitness of 0.656. For G6A C55A, the yeast fitness was 0.587. G6A G18A C30U C55G gave a yeast fitness of at most 0.5. Work on G6A C33A A37C G58A C66U G67U yielded a yeast fitness of at most 0.5. In the case of G6A C27G A40C, the yeast fitness is reported as 0.545. In the case of G6A C33A, the yeast fitness is reported as 0.686. With G6A C22U A42C G52A G56C the yeast fitness was at most 0.5. G6A C22U gave a yeast fitness of 0.757. With G6A G12C U16C C31U G52C the yeast fitness was 0.555. Work on G6A G44A C46A G52A yielded a yeast fitness of 0.629. With G6A G17C A37C the yeast fitness was 0.634. G6A C24U C29G C66U showed a yeast fitness of at most 0.5. In the case of G6A C11U A40G, the yeast fitness is reported as at most 0.5. G6A C33A A42C gave a yeast fitness of 0.578. In the case of G6A G12C U16C C31U G52C A70G, the yeast fitness is reported as 0.651. G6A G10A A45G showed a yeast fitness of 0.647. G6A G9C C11G C27U C34U G68A showed a yeast fitness of at most 0.5. G6A G48C C66U gave a yeast fitness of 0.769. G6A C33G C34G C61A showed a yeast fitness of 0.548. Variant G6A C22U C61U A70G has a yeast fitness of at most 0.5. For G6A C27G C46U C60A C66G G68C, the yeast fitness was at most 0.5. G6A C24U C61G C66U showed a yeast fitness of 0.724. Work on G6A C34G C61G yielded a yeast fitness of 0.538. Work on G6A C24G U35A G48C A69G yielded a yeast fitness of 0.574. G6A C61U gave a yeast fitness of 0.902. Work on G6A C61A yielded a yeast fitness of 0.66. Work on G6A C66A A69C yielded a yeast fitness of 0.565. In the case of G6A C46G G51A G52C C62G C66U, the yeast fitness is reported as at most 0.5. In the case of G6A C11U U13C C27G A69C, the yeast fitness is reported as 0.541. Work on G6A G38A G56A yielded a yeast fitness of 0.679. G6A C24U C61A showed a yeast fitness of at most 0.5. Work on G6A U8C A15G A20U A45U U64C yielded a yeast fitness of at most 0.5. G6A G18A A36C U47G gave a yeast fitness of at most 0.5. With G6A C30A the yeast fitness was 0.845. G6A C30U gave a yeast fitness of 0.742. Work on G6A C27U C31G A43C C49G G52C U59A yielded a yeast fitness of at most 0.5. With G6A G18C A21C C33A G52A the yeast fitness was at most 0.5. In the case of G6A G25C, the yeast fitness is reported as 0.866. For G6A C27A C60A U64A, the yeast fitness was at most 0.5. With G6A G39C A45G the yeast fitness was at most 0.5. G6A G10C C34U G52C gave a yeast fitness of at most 0.5. In the case of G6A U8C C31G C60G, the yeast fitness is reported as at most 0.5. Variant G6A C30U A42C G48C has a yeast fitness of at most 0.5. Variant G6A G12A A57U has a yeast fitness of at most 0.5. For G6A C29G A37U G56C G67C, the yeast fitness was at most 0.5. For G6A G17C C31A A36U C55G G63A, the yeast fitness was at most 0.5.
